Source: article PMC6347715 (Proceedings of the National Academy of Sciences of the …, 2019)
≈ marks a conversion by molar mass, not a printed value.

Assays:
[1] = system: Wolbachia within female B. malayi adult parasites; assay: Adult B. malayi SCID mouse model: Wolbachia load; format: in vivo, Brugia malayi; settings: 100 mg/kg, 7 d orally
[2] = Aqueous solubility in pH 7.4 PBS buffer; format: physicochemical
[3] = system: Wolbachia in female adult L. sigmodontis; assay: L. sigmodontis gerbil model: Wolbachia load; format: in vivo, Litomosoides sigmodontis; settings: 18 wk post treatment
In short: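 Female gerbils aged 6–8 wk were infected by exposure to Ornithonyssus bacoti mites carrying L. sigmodontis L3. Treatment started 13 wk after infection, with animals randomised into groups of n = 5–9. Test compound in PEG300/propylene glycol/water (55/25/20) was given by oral gavage at 2.5 mL/kg. At necropsy 18 wk after treatment start, worms were recovered from the serous cavities. Wolbachia was measured by ftsZ qPCR in 5–20 individual female worms. Groups were compared with untreated controls by Kruskal–Wallis with Dunn's test.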

CYP2C9 = CYP2C9 (Homo sapiens, UniProt P11712); assay: CYP2C9 inhibition; format: in vitro ADME
Sequence of CYP2C9 (P11712 whole entry): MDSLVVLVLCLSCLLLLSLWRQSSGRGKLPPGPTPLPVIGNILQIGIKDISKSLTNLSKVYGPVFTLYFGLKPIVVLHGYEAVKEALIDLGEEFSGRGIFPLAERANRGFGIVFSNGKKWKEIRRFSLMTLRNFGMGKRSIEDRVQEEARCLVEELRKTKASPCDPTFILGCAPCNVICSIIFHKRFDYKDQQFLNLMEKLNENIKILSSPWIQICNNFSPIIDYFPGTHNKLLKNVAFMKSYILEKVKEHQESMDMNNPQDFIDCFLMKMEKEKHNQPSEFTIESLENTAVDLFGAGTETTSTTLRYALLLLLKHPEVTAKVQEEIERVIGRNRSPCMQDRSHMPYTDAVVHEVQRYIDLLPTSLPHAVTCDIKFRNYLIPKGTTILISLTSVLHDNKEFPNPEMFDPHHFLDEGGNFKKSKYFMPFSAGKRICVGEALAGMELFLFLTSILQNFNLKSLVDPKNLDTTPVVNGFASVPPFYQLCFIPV

B. malayi = assay: Adult B. malayi SCID mouse model: parasitology readout; format: in vivo, Brugia malayi; settings: over the 6 wk of observation post treatment
[4] = Solubility in fasted state-simulated intestinal fluid; format: physicochemical
[5] = Permeability in LLC-PK1 cell assay; format: in vitro ADME; settings: pig
[6] = system: Wolbachia within B. malayi mf; assay: B. malayi microfilaria time-kill assay; format: cell-based, Brugia malayi; settings: drug concentration 10 times EC50; exposures 1, 2, 6 d
In short: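 This is a time-kill variant of the 6-d B. malayi mf assay: 8,000 mf per well in supplemented RPMI at 37 °C, 5% CO2. Drug was removed by a wash step on the indicated exposure day. Wolbachia was then quantified by wsp/gst qPCR, with five replicates per time point per treatment. Results come from one experiment.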

P-gp = P-gp (Homo sapiens, UniProt P08183); assay: P-gp-mediated efflux; format: in vitro ADME; settings: not told
Sequence of P-gp (P08183 whole entry): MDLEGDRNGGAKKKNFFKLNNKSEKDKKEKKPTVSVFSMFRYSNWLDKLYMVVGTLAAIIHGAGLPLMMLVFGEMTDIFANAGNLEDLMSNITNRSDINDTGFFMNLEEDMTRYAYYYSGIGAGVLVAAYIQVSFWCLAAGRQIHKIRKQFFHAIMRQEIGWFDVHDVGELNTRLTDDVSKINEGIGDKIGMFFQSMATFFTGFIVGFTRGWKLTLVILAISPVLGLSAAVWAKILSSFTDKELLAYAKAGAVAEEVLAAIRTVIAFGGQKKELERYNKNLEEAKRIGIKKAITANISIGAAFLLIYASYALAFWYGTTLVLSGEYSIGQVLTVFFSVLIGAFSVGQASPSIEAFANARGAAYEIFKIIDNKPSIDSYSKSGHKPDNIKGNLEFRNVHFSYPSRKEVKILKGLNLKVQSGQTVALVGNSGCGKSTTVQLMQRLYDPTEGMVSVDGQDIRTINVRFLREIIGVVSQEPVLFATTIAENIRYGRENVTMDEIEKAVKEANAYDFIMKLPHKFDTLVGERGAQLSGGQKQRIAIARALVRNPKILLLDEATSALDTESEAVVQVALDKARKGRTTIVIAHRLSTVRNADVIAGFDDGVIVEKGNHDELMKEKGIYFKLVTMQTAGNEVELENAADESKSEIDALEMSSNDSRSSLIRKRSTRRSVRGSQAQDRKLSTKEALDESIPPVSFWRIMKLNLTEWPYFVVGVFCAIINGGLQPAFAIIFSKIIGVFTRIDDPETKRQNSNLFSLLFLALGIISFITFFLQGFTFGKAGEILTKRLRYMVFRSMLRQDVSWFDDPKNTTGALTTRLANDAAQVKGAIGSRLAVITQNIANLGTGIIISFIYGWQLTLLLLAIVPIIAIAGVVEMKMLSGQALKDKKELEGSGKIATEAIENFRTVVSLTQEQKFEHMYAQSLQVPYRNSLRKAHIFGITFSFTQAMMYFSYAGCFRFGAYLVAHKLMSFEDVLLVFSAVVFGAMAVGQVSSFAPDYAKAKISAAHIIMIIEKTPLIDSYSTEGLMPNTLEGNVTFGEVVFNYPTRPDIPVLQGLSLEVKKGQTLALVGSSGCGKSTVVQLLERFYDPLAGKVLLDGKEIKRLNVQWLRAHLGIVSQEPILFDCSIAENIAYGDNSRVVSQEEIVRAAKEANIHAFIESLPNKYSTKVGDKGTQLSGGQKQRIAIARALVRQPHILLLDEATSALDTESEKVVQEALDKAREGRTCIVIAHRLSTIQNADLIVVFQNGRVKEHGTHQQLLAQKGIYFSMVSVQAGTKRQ

CYP3A4 = CYP3A4 induction; format: in vitro ADME; settings: human
[7] = system: Wolbachia pipientis (wAlbB) in C6/36 cells; assay: Anti-Wolbachia cell-based assay; settings: C6/36, read-out: EC50 anti-Wolbachia, cell assay
[8] = system: CYP1A, CYP2C9, CYP2C19, CYP2D6, CYP3A; assay: Time-dependent inhibition of five major human CYP450 isoforms; format: in vitro ADME
L. sigmodontis = L. sigmodontis gerbil model: parasitology readout; format: in vivo, Litomosoides sigmodontis
In short: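 Gerbils were infected with L. sigmodontis via mites and given oral treatment from 13 wk post infection. Starting at 12 wk post infection, 10 µL of saphenous-vein blood was taken every two weeks and diluted in 300 µL Hinkelmann solution. Samples were centrifuged at 400 × g for 5 min, and the pellet was resuspended in 1 mL. Total mf were counted microscopically in a Sedgewick Rafter chamber, with follow-up to 18 wk after treatment start.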

pKa = format: physicochemical
Mouse PK in BALB/c mice = settings: in vivo

For `C[C@H]1COCCN1c1nc(NCc2cccnc2C(F)(F)F)c2cccnc2n1` [AWZ1066S, (S)-2-(3-methylmorpholino)-N-((2-(trifluoromethyl)pyridin-3-yl)methyl)pyrido[2,3-d]pyrimidin-4-amine], the “Wolbachia reduction compared with the vehicle group” value [1] was 98%, the solubility [2] was 238 µM (≈ 96.2 µg/mL) and the “Wolbachia load reduction compared with control untreated animals” value ([3]; 50 mg/kg orally twice daily 7 d) was over 99%. For the same compound, the “Wolbachia load reduction compared with control untreated animals” value ([3]; 100 mg/kg orally twice daily 7 d) was over 99%, the IC50 (CYP2C9) was 9.7 µM and the Ames test result (Ames test) was “negative”. The “mice in which release of mf was completely prevented” value (B. malayi) was 9/10, the solubility [4] was 560 µg/mL (≈ 1380 µM) and the Papp [5] was 7.4 ×10⁻⁶ cm/s. The “drug exposure needed for maximum reduction of Wolbachia” value [6] was 1 days, the efflux ratio (P-gp) was 7.8 and the IC50 (CYP3A4) was 37 µM. For the same compound, the EC50 [7] was 0.0025 ± 0.0004 µM, the time-dependent inhibition [8] was “does not show any time-dependent inhibition” and the “time from which peripheral blood microfilaremia began to decline” value (L. sigmodontis; 7-d treatment) was 6 wk post treatment. For the same compound, the “time from which amicrofilaremia was evident” value (L. sigmodontis; 7-d treatment groups, sustained until 18 wk) was 14 wk post treatment, the pKa (pKa) was 5.6 and the bioavailability (Mouse PK in BALB/c mice; BALB/c SCID, po) was 54 to 91%. It also gave a clearance (Mouse PK in BALB/c mice; iv, 5 mg/kg, total clearance, dosed intravenously) of 7.83 mL/min/kg.
